The source made the active and inactive calls. No cut-off for these calls is given here.
Tests used:
Assay type in all cases: functional
[1] = tested on: Radical scavenging activity; experiment: Antioxidant activity assessed as DPPH free radical scavenging activity by measuring [DPPH]/antioxidant EC50 ratio measured every 5 mins for 1 hr
In short: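 DPPH (200 µM ethanol stock, 100 µM final) mixed 1:1 with compound in ethanol, 10 concentrations (0–1 10^-3 M), duplicate. Read at 515 nm every 5 min for 1 h; % remaining DPPH at steady state plotted against antioxidant/DPPH molar ratio to give EC50. Reported as antiradical power; no value if steady state not reached within 1 h.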

[2] = Antioxidant activity assessed as protection against UV/H2O2-induced thymidine degradation in 12.5 mM phosphate buffer at 100 uM by competitive immuno-enzymatic assay
In short: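 Thymidine at 70 µM with compound at 100 µM and H2O2 at 5 mM in 12.5 mM phosphate buffer, irradiated at 254 nm, 1.75 J cm-2. Intact thymidine quantified by competitive anti-thymidine monoclonal antibody immunoassay; duplicate, averaged.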

[3] = Antioxidant activity assessed as protection against Fenton oxidation-induced thymidine degradation in 11.4 mM phosphate buffer at 100 uM by competitive immuno-enzymatic assay
[4] = Antioxidant activity assessed as protection against 340 Gy gamma-radiation-induced thymidine degradation in 12.5 mM phosphate buffer at 50 uM by competitive immuno-enzymatic assay
In short: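 Thymidine at 15 µM with compound at 50 µM, 12.5 mM phosphate buffer, given 340 Gy from a 137Cs source. Remaining intact thymidine measured by competitive immunoassay with anti-thymidine monoclonal antibody; duplicate, averaged.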

[5] = Antioxidant activity against ABTS radical assessed as Trolox equivalent
[6] = Antioxidant activity assessed as beta-carotene bleaching activity at 116 uM after 4 hrs by spectrophotometry relative to contro
In short: (§1)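 Emulsion of β-carotene, linoleic acid and Tween 40 in oxygen-saturated water added to compound in ethanol (24 or 116 µM). Incubated at 50 °C, absorbance at 470 nm read at zero and followed over 4 h. % protection = [1 − (A0 − At)/(Ac0 − Act)] × 100 versus no-compound control; triplicate, averaged.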

[7] = Antioxidant activity assessed as beta-carotene bleaching activity at 24 uM after 4 hrs by spectrophotometry relative to control; in short: as §1

COC(=O)/C(=C1/OC(=O)C(c2ccc(OC)cc2)=C1O)c1ccsc1
Ratio [1]: 2.97 | Activity [2]: 34.8% | Activity [3]: 45.2% | Activity [4]: 76% | Activity [5]: 2.69 mM

COC(=O)/C(=C1/OC(=O)C(c2ccc(OC)cc2)=C1O)c1ccccc1C(F)(F)F
Activity [6]: Active | Activity [2]: 46.1% | Activity [3]: 14.8% | Activity [4]: 17.6% | Activity [5]: 12.1 mM

COC(=O)/C=C1\OC(=O)C(c2ccc(O)cc2)=C1O
Ratio [1]: 2.85 | Activity [2]: 32.6% | Activity [3]: 82.7% | Activity [4]: 57.2% | Activity [5]: 0.48 mM

O=C1O[C@H]([C@@H](O)CO)C(O)=C1O
Ratio [1]: 4.56 | Activity [6]: inactive | Activity [7]: inactive | Activity [5]: 0.64 mM

COC(=O)/C(=C1/OC(=O)C(c2ccc(OC)cc2)=C1O)c1ccc(C(C)=O)cc1
Ratio [1]: 3.27 | Activity [6]: Active | Activity [7]: Active | Activity [2]: 41.1% | Activity [3]: 41.1% | Activity [4]: 34.3% | Activity [5]: 6.18 mM

COC(=O)/C(=C1/OC(=O)C(c2ccc(OC)cc2)=C1O)c1cccc(C(F)(F)F)c1
Ratio [1]: 4.08 | Activity [2]: 35.8% | Activity [3]: 33.9% | Activity [4]: 46.3% | Activity [5]: 2.75 mM

COC(=O)[C@H](O)[C@H]1OC(=O)C(c2ccc(OC)cc2)=C1O
Ratio [1]: 3.44 | Activity [2]: 24.9% | Activity [3]: 25.8% | Activity [4]: 87.4% | Activity [5]: 1.55 mM

COC(=O)[C@H](O)[C@H]1OC(=O)C(c2ccc(O)cc2)=C1O
Ratio [1]: 3 | Activity [2]: 29.4% | Activity [3]: 93.4% | Activity [4]: 63.7% | Activity [5]: 0.6 mM

COC(=O)[C@H](O)[C@H]1OC(=O)C(c2ccc(Br)cc2)=C1O
Ratio [1]: 2.81 | Activity [2]: 37.3% | Activity [3]: 37.6% | Activity [4]: 60.2% | Activity [5]: 4.91 mM

COC(=O)/C(=C1/OC(=O)C(c2ccc(OC)cc2)=C1O)c1cccc(O)c1
Ratio [1]: 3.68 | Activity [2]: 50% | Activity [3]: 91.6% | Activity [4]: 34.2% | Activity [5]: 1.56 mM

COC(=O)[C@H](O)[C@H]1OC(=O)C(C(=O)OCc2ccccc2)=C1O
Activity [2]: 16.8% | Activity [3]: 2.6% | Activity [4]: 47.9% | Activity [5]: 43.3 mM

Cc1c(C)c2c(c(C)c1O)CCC(C)(C(=O)O)O2 (stereo not given)
Activity [2]: 4.4% | Activity [3]: 11.7% | Activity [4]: 5.2%

COC(=O)[C@H](O)[C@H]1OC(=O)C(c2ccc([N+](=O)[O-])cc2)=C1O
Activity [2]: 33.4% | Activity [3]: 70.7% | Activity [4]: 60.9% | Activity [5]: 24.6 mM

COC(=O)/C=C1\OC(=O)C(c2cccs2)=C1O
Activity [2]: 23.6% | Activity [3]: 0% | Activity [4]: 51.4%

COC(=O)/C(=C1/OC(=O)C(c2ccc(OC)cc2)=C1O)c1ccccc1
Ratio [1]: 3.2 | Activity [2]: 42.9% | Activity [3]: 58% | Activity [4]: 46.4% | Activity [5]: 1.67 mM

COC(=O)[C@H](O)[C@H]1OC(=O)C(c2ccc(F)cc2)=C1O
Ratio [1]: 4.2 | Activity [2]: 55.3% | Activity [3]: 55.2% | Activity [4]: 39% | Activity [5]: 2.94 mM

COC(=O)/C=C1\OC(=O)C(c2ccc(Br)cc2)=C1O
Ratio [1]: 1.17 | Activity [2]: 41.2% | Activity [3]: 27.1% | Activity [4]: 51.7% | Activity [5]: 17.7 mM

O=C(O)c1cc(O)c(O)c(O)c1
Ratio [1]: 11.7 | Activity [5]: 1.36 mM

COC(=O)/C(=C1/OC(=O)C(c2ccc(OC)cc2)=C1O)c1ccc(Cl)cc1
Ratio [1]: 3.37 | Activity [2]: 45% | Activity [3]: 41.7% | Activity [4]: 22.6% | Activity [5]: 3.97 mM

COC(=O)/C(=C1/OC(=O)C(c2ccc(OC)cc2)=C1O)c1ccoc1
Ratio [1]: 3.35 | Activity [2]: 36% | Activity [3]: 13.8% | Activity [4]: 77% | Activity [5]: 1.06 mM

COC(=O)[C@H](O)[C@H]1OC(=O)C(c2ccccc2)=C1O
Ratio [1]: 3.57 | Activity [6]: > 44% | Activity [2]: 33.2% | Activity [3]: 31% | Activity [4]: 62% | Activity [5]: 1.94 mM

COC(=O)[C@H](O)[C@H]1OC(=O)C(c2cccs2)=C1O
Ratio [1]: 2.25 | Activity [2]: 16.1% | Activity [3]: 0% | Activity [4]: 40.3%

COC(=O)/C=C1\OC(=O)C(c2ccc([N+](=O)[O-])cc2)=C1O
Activity [2]: 31.5% | Activity [3]: 40.7% | Activity [4]: 58.5% | Activity [5]: 18.7 mM

COC(=O)/C=C1\OC(=O)C(c2ccc(OC)cc2)=C1O
Ratio [1]: 3.6 | Activity [6]: > 44% | Activity [2]: 30.7% | Activity [3]: 32% | Activity [4]: 73.8% | Activity [5]: 1.31 mM

COC(=O)[C@H](O)[C@H]1OC(=O)C(c2ccc(C)cc2)=C1O
Ratio [1]: 3.27 | Activity [2]: 43.8% | Activity [3]: 7% | Activity [4]: 42.7% | Activity [5]: 1.54 mM

COC(=O)/C=C1\OC(=O)C(c2ccccc2)=C1O
Ratio [1]: 3.22 | Activity [2]: 37.7% | Activity [3]: 45.8% | Activity [4]: 69.4% | Activity [5]: 46.2 mM

COC(=O)/C(=C1/OC(=O)C(c2ccc(OC)cc2)=C1O)c1ccco1
Ratio [1]: 3.42 | Activity [2]: 28.7% | Activity [3]: 0% | Activity [4]: 62% | Activity [5]: 1.16 mM

COC(=O)[C@H](O)[C@H]1OC(=O)C(c2ccc(OCc3ccccc3)cc2)=C1O
Ratio [1]: 3.12 | Activity [2]: 51% | Activity [3]: 21.1% | Activity [4]: 37.4% | Activity [5]: 2.16 mM

COC(=O)/C=C1\OC(=O)C(c2ccc(F)cc2)=C1O
Ratio [1]: 1.97 | Activity [2]: 69.3% | Activity [3]: 28.3% | Activity [4]: 52.9%

COC(=O)/C=C1\OC(=O)C(c2ccc(C)cc2)=C1O
Ratio [1]: 2.56 | Activity [2]: 52.7% | Activity [3]: 14.1% | Activity [4]: 30% | Activity [5]: 6.51 mM

COC(=O)[C@H](O)[C@H]1OC(=O)C(C(C)=O)=C1O
Activity [2]: 7.4% | Activity [3]: 0% | Activity [4]: 5.6% | Activity [5]: 82.7 mM

COC(=O)/C=C1\OC(=O)C(C(=O)OCc2ccccc2)=C1O
Ratio [1]: 0.93 | Activity [2]: 13.9% | Activity [3]: 0.3% | Activity [4]: 23.1% | Activity [5]: 18.5 mM

Reference: ChEMBL document CHEMBL1275383, “Synthesis and antioxidant properties of pulvinic acids analogues” (Bioorg Med Chem, 2010)
